# Laboratory results as given in ChEMBL document CHEMBL4334471, “Discovery of 1,8-disubstituted-[1,2,3]triazolo[4,5-c]quinoline derivatives as a new class of Hippo signaling pathway inhibitors” (Bioorg Med Chem Lett, 2019).
# Key:
# [1] = test system: PI3-kinase p110-alpha/p85-alpha (Homo sapiens), P27986+P42336 [H1047R]; assay: Inhibition of recombinant full-length human PI3K p110/p85 H1047R mutant assessed as residual activity at 10 uM using phosphatidylinositol-4, 5-bisphosphate as substrate incubated for 40 mins in presence of [gamma33P]ATP by scintillation counting based radiometry assay relative to control
# [2] = test system: Mast/stem cell growth factor receptor Kit (Homo sapiens), P10721 [D816H]; assay: Inhibition of recombinant human C-Kit D816H mutant (544 to end residues) assessed as residual activity at 10 uM poly(Glu, Tyr) 4:1 as substrate incubated 40 mins in presence of [gamma-33ATP] by scintillation counting based radiometry assay relative to control
# [3] = target: Casein kinase I isoform epsilon (Homo sapiens) (UniProt P49674); assay: Inhibition of recombinant human CK1epsilon assessed as residual activity at 10 uM using KRRRALS(p)VASLPGL as substrate incubated for 120 mins in presence of [gamma-33ATP] by scintillation counting based radiometry assay relative to control
# [4] = target: BMP-2-inducible protein kinase (Homo sapiens) (UniProt Q9NSY1); assay: Inhibition of recombinant human BIKe assessed as residual activity at 10 uM using peptide as substrate incubated for 120 mins in presence of [gamma-33ATP] by scintillation counting based radiometry assay relative to control
# [5] = target: Tyrosine-protein kinase BTK (Homo sapiens) (UniProt Q06187); assay: Inhibition of recombinant full length human BTK assessed as residual activity at 10 uM using KVEKIGEGTYGVVYK substrate incubated for 40 mins in presence of [gamma-33ATP] by scintillation counting based radiometry assay relative to control
# Sequence of Tyrosine-protein kinase BTK (Homo sapiens) (Q06187 whole entry): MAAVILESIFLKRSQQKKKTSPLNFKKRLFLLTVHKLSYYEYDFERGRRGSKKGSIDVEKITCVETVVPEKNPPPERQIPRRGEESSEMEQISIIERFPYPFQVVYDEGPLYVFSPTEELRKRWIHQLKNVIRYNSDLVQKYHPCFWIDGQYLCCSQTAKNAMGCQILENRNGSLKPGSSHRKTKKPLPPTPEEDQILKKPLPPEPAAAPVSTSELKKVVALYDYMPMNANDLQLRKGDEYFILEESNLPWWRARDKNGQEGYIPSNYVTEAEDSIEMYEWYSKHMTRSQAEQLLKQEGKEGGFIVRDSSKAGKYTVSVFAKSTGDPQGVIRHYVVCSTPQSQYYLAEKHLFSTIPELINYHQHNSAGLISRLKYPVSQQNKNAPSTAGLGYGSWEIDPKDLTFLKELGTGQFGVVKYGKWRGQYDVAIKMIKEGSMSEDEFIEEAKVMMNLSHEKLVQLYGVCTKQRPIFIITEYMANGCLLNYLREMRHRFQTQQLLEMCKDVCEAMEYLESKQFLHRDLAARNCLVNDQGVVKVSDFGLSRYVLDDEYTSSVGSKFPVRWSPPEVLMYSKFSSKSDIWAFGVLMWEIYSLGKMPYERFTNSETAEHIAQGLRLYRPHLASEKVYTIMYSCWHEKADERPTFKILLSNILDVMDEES
# [6] = target: Serine/threonine-protein kinase Nek3 (Homo sapiens) (UniProt P51956); assay: Inhibition of recombinant full-length human NEK3 assessed as residual activity at 10 uM using myelin basic protein as substrate measured after 40 mins in presence of [gamma33P]ATP by scintillation counting based radiometry assay relative to control
# Sequence of Serine/threonine-protein kinase Nek3 (Homo sapiens) (P51956 whole entry): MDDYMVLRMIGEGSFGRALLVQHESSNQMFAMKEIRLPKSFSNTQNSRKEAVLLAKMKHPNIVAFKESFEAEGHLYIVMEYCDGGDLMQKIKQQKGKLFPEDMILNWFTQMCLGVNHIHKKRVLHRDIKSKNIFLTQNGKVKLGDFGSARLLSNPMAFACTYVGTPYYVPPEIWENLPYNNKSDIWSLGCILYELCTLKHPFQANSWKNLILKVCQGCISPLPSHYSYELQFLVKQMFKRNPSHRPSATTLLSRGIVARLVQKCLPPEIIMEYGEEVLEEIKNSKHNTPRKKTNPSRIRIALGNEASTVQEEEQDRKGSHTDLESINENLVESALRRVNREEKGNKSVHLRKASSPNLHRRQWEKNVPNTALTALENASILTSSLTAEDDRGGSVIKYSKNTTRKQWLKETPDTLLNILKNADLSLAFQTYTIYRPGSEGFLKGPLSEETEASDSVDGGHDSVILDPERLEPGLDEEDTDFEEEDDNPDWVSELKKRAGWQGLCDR
# A549 = assay: Inhibition of hippo signalling protein in human A549 cells assessed as increase in CTGF mRNA expression level incubated for 24 hrs by qRT-PCR analysis; assay type: cell-based
# How it was run: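 A549-CTGF cells were exposed to compound or 0.1% DMSO for 24 h before total RNA extraction. Endogenous CTGF mRNA was quantified by real-time PCR. Data were mean ± SEM (n=4) and compared by Student's t-test.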
# [7] = target: AP2-associated protein kinase 1 (Homo sapiens) (UniProt Q2M2I8); assay: Inhibition of human AAK1 assessed as residual activity at 10 uM using peptide as substrate incubated for 120 mins in presence of [gamma-33ATP] by scintillation counting based radiometry assay relative to control
# [8] = target: Protein-tyrosine kinase 6 (Homo sapiens) (UniProt Q13882); assay: Inhibition of recombinant full length human BRK assessed as residual activity at 10 uM using poly(Glu, Tyr) 4:1 as substrate incubated for 40 mins in presence of [gamma-33ATP] by scintillation counting based radiometry assay relative to control
# [9] = target: Tyrosine-protein kinase Fgr (Homo sapiens) (UniProt P09769); assay: Inhibition of recombinant human FGR (2 to end residues) assessed as residual activity at 10 uM using poly(Glu, Tyr) 4:1 as substrate at 40 mins in presence of [gamma-33ATP] by scintillation counting based radiometry assay relative to control
# [10] = target: Serine/threonine-protein kinase VRK1 (Homo sapiens) (UniProt Q99986); assay: Inhibition of recombinant human VRK1 assessed as residual activity at 10 uM in presence of [gamma33P]ATP by scintillation counting based radiometry assay relative to control
# [11] = target: Protein kinase C theta type (Homo sapiens) (UniProt Q04759); assay: Inhibition of recombinant full length human PKCtheta assessed as residual activity at 10 uM using histone H1 as substrate incubated for 40 mins in presence of [gamma33P]ATP by scintillation counting based radiometry assay relative to control
# Sequence of Protein kinase C theta type (Homo sapiens) (Q04759 whole entry, looked up): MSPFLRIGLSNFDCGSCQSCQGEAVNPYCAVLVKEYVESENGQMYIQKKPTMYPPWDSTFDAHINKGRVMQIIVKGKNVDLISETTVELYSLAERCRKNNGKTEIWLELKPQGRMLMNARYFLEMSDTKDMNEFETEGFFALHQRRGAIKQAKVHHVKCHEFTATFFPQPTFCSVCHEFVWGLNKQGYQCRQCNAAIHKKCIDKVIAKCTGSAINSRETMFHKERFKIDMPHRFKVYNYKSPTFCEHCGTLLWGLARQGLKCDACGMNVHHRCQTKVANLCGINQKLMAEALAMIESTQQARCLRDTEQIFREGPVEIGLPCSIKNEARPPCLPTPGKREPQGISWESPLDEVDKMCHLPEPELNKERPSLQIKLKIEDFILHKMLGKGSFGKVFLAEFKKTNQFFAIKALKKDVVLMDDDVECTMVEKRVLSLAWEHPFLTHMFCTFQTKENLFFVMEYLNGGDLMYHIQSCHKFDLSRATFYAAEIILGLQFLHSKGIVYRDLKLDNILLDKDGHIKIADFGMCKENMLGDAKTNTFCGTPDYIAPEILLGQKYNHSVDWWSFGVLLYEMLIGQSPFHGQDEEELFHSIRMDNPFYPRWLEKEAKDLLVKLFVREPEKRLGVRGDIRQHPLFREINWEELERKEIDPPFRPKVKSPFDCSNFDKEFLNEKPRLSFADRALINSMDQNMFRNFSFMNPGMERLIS
# [12] = target: Platelet-derived growth factor receptor alpha (Homo sapiens) (UniProt P16234); assay: Inhibition of human PDGFRalpha (550 to end residues) assessed as residual activity at 10 uM using poly(Glu, Tyr) 4:1 as substrate measured after 40 mins in presence of [gamma33P]ATP by scintillation counting based radiometry assay relative to control
# [13] = target: Serine/threonine-protein kinase MAK (Homo sapiens) (UniProt P20794); assay: Inhibition of recombinant human MAK assessed as residual activity at 10 uM using RRRFRPASPLRGPPK as substrate after 120 mins in presence of [gamma-33ATP] by scintillation counting based radiometry assay relative to control
# [14] = target: Myosin light chain kinase, smooth muscle (Homo sapiens) (UniProt Q15746); assay: Inhibition of recombinant human MLCK (1425 to 1771 residues) assessed as residual activity at 10 uM using […] incubated for 40 mins in presence of [gamma-33ATP by scintillation counting based radiometry assay relative to control
# Sequence of Myosin light chain kinase, smooth muscle (Homo sapiens) (Q15746 whole entry, the tested form may be a part): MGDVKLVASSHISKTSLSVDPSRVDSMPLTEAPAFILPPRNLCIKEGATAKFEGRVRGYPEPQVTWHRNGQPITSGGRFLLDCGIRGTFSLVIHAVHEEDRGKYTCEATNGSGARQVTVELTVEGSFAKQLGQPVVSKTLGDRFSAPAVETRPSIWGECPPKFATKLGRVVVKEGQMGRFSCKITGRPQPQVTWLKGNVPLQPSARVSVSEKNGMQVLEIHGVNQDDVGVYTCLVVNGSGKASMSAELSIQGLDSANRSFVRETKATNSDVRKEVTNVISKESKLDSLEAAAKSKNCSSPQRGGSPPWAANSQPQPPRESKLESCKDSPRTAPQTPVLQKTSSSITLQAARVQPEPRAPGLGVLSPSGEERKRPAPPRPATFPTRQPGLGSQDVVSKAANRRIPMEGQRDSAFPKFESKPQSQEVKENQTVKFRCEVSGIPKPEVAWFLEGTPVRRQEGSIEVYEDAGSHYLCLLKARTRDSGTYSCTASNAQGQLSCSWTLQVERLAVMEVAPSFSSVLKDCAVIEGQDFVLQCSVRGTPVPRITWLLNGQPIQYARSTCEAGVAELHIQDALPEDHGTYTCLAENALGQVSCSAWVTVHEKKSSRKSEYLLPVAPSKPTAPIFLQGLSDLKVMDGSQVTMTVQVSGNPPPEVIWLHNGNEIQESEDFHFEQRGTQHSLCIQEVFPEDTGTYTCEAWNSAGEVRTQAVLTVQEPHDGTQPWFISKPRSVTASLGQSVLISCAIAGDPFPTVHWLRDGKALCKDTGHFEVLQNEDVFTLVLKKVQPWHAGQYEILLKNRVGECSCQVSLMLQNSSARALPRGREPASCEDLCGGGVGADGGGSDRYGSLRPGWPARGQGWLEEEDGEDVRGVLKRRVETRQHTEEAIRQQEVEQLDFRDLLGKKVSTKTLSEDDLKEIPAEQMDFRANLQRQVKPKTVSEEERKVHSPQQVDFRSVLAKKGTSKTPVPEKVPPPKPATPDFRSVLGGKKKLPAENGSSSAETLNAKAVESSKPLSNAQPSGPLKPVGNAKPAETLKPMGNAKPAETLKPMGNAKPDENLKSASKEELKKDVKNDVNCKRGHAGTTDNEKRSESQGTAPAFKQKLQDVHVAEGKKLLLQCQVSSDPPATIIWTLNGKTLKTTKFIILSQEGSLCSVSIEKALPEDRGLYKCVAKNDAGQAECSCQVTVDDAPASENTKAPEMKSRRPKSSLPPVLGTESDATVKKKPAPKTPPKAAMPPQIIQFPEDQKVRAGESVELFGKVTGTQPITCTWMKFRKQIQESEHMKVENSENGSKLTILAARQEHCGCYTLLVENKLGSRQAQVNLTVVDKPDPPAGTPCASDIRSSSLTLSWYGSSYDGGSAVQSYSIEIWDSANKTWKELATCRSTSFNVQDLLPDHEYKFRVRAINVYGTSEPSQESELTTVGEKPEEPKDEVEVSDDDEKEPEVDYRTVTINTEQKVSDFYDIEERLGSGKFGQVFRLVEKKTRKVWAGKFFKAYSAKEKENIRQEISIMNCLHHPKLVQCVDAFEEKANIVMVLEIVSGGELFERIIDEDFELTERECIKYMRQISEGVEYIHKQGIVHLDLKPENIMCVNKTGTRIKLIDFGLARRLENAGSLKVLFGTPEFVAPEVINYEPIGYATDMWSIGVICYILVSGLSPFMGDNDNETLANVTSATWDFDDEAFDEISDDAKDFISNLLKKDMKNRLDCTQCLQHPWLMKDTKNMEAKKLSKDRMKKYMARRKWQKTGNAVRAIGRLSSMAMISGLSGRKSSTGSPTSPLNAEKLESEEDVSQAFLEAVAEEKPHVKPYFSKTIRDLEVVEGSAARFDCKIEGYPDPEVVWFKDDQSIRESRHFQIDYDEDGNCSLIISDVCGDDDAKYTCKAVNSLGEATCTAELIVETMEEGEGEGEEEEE
# [15] = test system: Macrophage colony-stimulating factor 1 receptor (Homo sapiens), P07333 [Y969C]; assay: Inhibition of recombinant human FMS Y969C mutant (538 to end residues) assessed as residual activity at 10 uM using EEEEYEEEEEEYYIIEEEEEEYEEEEEEYYEEEEEEKKKK as substrate at 40 mins in presence of [gamma-33ATP] by scintillation counting based radiometry assay relative to control
# [16] = target: Serine/threonine-protein kinase 35 (Homo sapiens) (UniProt Q8TDR2); assay: Inhibition of recombinant full length human CLIK1 assessed as residual activity at 10 uM using RSRSRSRSRSRS as substrate incubated 40 mins in presence of [gamma-33ATP] by scintillation counting based radiometry assay relative to control
# Homo sapiens = species: Homo sapiens; assay: Inhibition of recombinant human Plk4 S34T mutant (1 to 273 residues) assessed as residual activity at 10 uM using casein as substrate incubated for 40 mins in presence of [gamma33P]ATP by scintillation counting based radiometry assay relative to control
# [17] = test system: Serine/threonine-protein kinase B-raf (Homo sapiens), P15056 [V600E]; assay: Inhibition of recombinant full length human B-Raf V599E mutant (416 to end residues) assessed as residual activity at 10 uM using myelin basic protein as substrate incubated for 40 mins in presence of [gamma-33ATP] by scintillation counting based radiometry assay relative to control
# Sequence of Serine/threonine-protein kinase B-raf (Homo sapiens), P15056 [V600E] (P15056 whole entry V600E): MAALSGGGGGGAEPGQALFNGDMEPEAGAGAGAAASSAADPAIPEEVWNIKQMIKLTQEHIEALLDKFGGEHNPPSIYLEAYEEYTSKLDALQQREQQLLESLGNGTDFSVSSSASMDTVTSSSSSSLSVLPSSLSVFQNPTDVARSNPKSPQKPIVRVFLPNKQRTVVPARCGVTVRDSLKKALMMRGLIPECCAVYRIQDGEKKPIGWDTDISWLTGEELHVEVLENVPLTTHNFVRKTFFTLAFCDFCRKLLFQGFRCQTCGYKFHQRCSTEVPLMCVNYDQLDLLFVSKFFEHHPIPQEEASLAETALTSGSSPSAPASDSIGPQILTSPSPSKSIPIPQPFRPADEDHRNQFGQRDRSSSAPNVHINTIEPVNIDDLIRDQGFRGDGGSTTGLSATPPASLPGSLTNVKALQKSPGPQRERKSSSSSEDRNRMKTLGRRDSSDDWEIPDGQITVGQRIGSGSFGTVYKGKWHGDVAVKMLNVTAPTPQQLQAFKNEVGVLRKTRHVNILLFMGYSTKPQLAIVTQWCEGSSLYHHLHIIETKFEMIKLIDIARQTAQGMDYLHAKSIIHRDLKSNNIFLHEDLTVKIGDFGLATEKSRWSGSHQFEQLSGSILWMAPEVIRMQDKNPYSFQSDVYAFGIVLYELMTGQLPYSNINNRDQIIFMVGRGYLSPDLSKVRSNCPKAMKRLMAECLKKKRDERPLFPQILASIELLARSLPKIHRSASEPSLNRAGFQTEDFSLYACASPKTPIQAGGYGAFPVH
# [18] = test system: Mitogen-activated protein kinase 14 (Homo sapiens), Q16539 [T106M]; assay: Inhibition of recombinant human full length SAPK2a T106M mutant assessed as residual activity at 10 uM using myelin basic protein as substrate incubated for 40 mins in presence of [gamma33P]ATP by scintillation counting based radiometry assay relative to control
# Sequence of Mitogen-activated protein kinase 14 (Homo sapiens), Q16539 [T106M] (Q16539 whole entry T106M): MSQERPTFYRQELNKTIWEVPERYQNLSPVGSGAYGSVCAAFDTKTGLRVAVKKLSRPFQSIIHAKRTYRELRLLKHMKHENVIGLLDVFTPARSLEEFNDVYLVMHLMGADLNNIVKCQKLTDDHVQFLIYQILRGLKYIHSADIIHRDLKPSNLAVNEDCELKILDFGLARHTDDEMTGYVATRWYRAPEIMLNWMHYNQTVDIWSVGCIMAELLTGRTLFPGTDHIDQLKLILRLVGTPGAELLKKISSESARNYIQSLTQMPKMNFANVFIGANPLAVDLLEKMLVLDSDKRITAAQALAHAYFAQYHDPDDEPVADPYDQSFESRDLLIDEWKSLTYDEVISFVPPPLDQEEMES
# [19] = target: cGMP-dependent protein kinase 1 (Homo sapiens) (UniProt Q13976); assay: Inhibition of recombinant full-length human PKG1alpha assessed as residual activity at 10 uM using RRRLSFAEPG as substrate incubated for 40 mins in presence of [gamma33P]ATP by scintillation counting based radiometry assay relative to control
smiles,measurement,setting,value
C[C@@H](c1ccccc1)n1nnc2cnc3ccc(-c4cnc5[nH]ccc5c4)cc3c21,Activity,[1],16%
same,Activity,[2],8%
same,Activity,[3],32%
same,Activity,[4],54%
same,Activity,[5],17%
same,Activity,[6],73%
same,inhibition,A549,Dose-dependent effect
same,Activity,[7],78%
same,Activity,[8],21%
same,Activity,[9],5%
same,Activity,[10],96%
same,Activity,[11],70%
same,Activity,[12],95%
same,Activity,[13],87%
same,Activity,[14],61%
same,Activity,[15],52%
same,Activity,[16],75%
same,Activity,Homo sapiens,82%
same,Activity,[17],64%
same,Activity,[18],97%
same,Activity,[19],70%
